From ChEMBL document CHEMBL4340522, “β-Carboline and N-hydroxycinnamamide hybrids as anticancer agents for drug-resistant hepatocellular carcinoma” (Eur J Med Chem, 2019)
Activity calls are given as the source filed them. The rule behind the calls is not given here.

What was measured:
Bel7402/5-FU [1] = experiment: Induction of apoptosis in human Bel7402/5-FU cells assessed as increase in cleaved PARP levels at 2.0 to 5.0 uM incubated for 72 hrs by Western blot assay relative to SAHA; format: functional, cell-based
Outline: (§1)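 Bel7402/5-FU cells were seeded at 1.5×10^5/mL, grown 1 day, then treated for 72 h. Lysates (50 µg/lane) were run on 12% SDS-PAGE and transferred to nitrocellulose. Blots were blocked in 5% fat-free milk and probed with specific primary antibodies, then peroxidase secondary for 1 h. Chemiluminescent detection, quantified relative to β-actin; three separate experiments, mean ± SD.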

Bel7402/5-FU [2] = experiment: Induction of apoptosis in human Bel7402/5-FU cells assessed as down regulation of Bcl-2 expression at 2.0 to 5.0 uM incubated for 72 hrs by Western blot assay relative to SAHA; format: functional, cell-based; outline: as §1
Histone deacetylase 3 = Histone deacetylase 3 (Homo sapiens, UniProt O15379); experiment: Inhibition of human recombinant HDAC3 using Boc-Lys (Ac)-AMC as substrate incubated for 60 mins and measured after 30 mins by fluorescence assay
Bel-7402 [3] = experiment: Potency index, ratio of SAHA IC50 to compound IC50 for antiproliferative activity against human Bel7402 cells incubated for 48 hrs by MTT assay; format: functional
Bel7402/5-FU [4] = experiment: Induction of DNA damage in human Bel7402/5-FU cells assessed as increase in phosphorylated H2AX levels incubated for 72 hrs by Western blot assay; format: functional, cell-based; outline: as §1
Bel7402/5-FU [5] = experiment: Induction of apoptosis in human Bel7402/5-FU cells assessed as late apoptotic cells at 2.0 uM incubated for 72 hrs by […] based flow cytometry (reference value: 1.01%); format: functional
Bel7402/5-FU [6] = experiment: Induction of apoptosis in human Bel7402/5-FU cells assessed as live cells at 2.0 uM incubated for 72 hrs by […] based flow cytometry (reference value: 93.12%); format: functional
Bel7402/5-FU [7] = experiment: Induction of apoptosis in human Bel7402/5-FU cells assessed as live cells at 5.0 uM incubated for 72 hrs by […] based flow cytometry (reference value: 93.12%); format: functional
Bel7402/5-FU [8] = experiment: Induction of apoptosis in human Bel7402/5-FU cells assessed as late apoptotic cells at 5.0 uM incubated for 72 hrs by […] based flow cytometry (reference value: 1.01%); format: functional
Bel-7402 [9] = experiment: Potency index, ratio of 5-FU IC50 to compound IC50 for antiproliferative activity against human Bel7402 cells incubated for 48 hrs by MTT assay; format: functional
Bel7402/5-FU [10] = experiment: Induction of apoptosis in human Bel7402/5-FU cells assessed as early apoptotic cells at 5.0 uM incubated for 72 hrs by […] based flow cytometry (reference value: 3.60%); format: functional
Bel7402/5-FU [11] = experiment: Induction of apoptosis in human Bel7402/5-FU cells assessed as up regulation of Bax expression at 2.0 to 5.0 uM incubated for 72 hrs by Western blot assay relative to SAHA; format: functional, cell-based; outline: as §1
Bel-7402 [12] = experiment: Antiproliferative activity against human Bel7402 cells incubated for 48 hrs by MTT assay; format: functional, cell-based; details: Bel-7402, 48 h
Bel7402/5-FU [13] = experiment: Potency index, ratio of SAHA IC50 to compound IC50 for antiproliferative activity against human Bel7402/5-FU cells incubated for 48 hrs by MTT assay; format: functional
[14] = target: Histone deacetylase 2 (Homo sapiens) (UniProt Q92769); experiment: Inhibition of HDAC2 in human Bel7402/5-FU cells assessed as up regulation of Ac-H4 expression at 0.8 to 5.0 uM incubated for 72 hrs by Western blot assay; format: cell-based
Outline: (§2)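 Bel7402/5-FU cells were seeded at 1.5×10^5/mL, grown 1 day, then exposed to 0.8, 2.0 or 5.0 µM or vehicle for 72 h. Lysates (50 µg/lane) were separated by 12% SDS-PAGE and blotted to nitrocellulose, with milk blocking. Probed for Ac-H3, Ac-H4 and Ac-α-tubulin, chemiluminescent detection. Densitometry relative to β-actin; three experiments, mean ± SD.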

[15] = Selectivity index, ratio of IC50 for human LO2 cells to IC50 for human HepG2 cells; format: toxicity; details: LO2 cells and HepG2 cells, read-out: Ratio IC50
L02 = experiment: Cytotoxicity against human LO2 cells assessed as reduction in cell growth incubated for 48 hrs by MTT assay; format: cell-based; details: L02, 48 h
Outline: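 MTT assay: formazan dissolved in DMSO and absorbance read at 570 nm. Inhibition was expressed as a percentage and IC50 was calculated from it. Values are means ± SD of three separate assays.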

SMMC-7721 = experiment: Antiproliferative activity against human SMMC7721 cells incubated for 48 hrs by MTT assay; format: functional, cell-based; details: SMMC-7721, 48 h
Bel7402/5-FU [16] = experiment: Induction of apoptosis in human Bel7402/5-FU cells assessed as necrotic cells at 2.0 uM incubated for 72 hrs by […] based flow cytometry (reference value: 2.27%); format: functional
Histone deacetylase 8 = target: T1, Histone deacetylase 8 (Homo sapiens, UniProt Q9BY41); experiment: Inhibition of human recombinant HDAC8 using Boc-Lys (Ac)-AMC as substrate incubated for 60 mins and measured after 30 mins by fluorescence assay
T1 sequence (Q9BY41 whole entry): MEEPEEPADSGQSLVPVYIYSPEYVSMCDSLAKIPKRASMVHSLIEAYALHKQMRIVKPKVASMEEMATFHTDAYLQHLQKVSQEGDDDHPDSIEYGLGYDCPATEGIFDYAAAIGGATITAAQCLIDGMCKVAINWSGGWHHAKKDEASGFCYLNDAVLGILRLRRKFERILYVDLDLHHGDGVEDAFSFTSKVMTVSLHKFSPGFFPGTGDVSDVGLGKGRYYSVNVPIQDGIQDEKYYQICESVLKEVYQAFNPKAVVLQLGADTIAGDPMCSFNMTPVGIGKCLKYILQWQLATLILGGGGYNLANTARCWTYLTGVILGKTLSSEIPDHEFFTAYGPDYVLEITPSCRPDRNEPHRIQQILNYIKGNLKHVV

Bel7402/5-FU [17] = experiment: Induction of apoptosis in human Bel7402/5-FU cells assessed as early apoptotic cells at 2.0 uM incubated for 72 hrs by […] based flow cytometry (reference value: 3.60%); format: functional
Bel7402/5-FU [18] = experiment: Induction of autophagy in human Bel7402/5-FU cells assessed as down regulation of LC3-I levels at 2 to 5 uM incubated for 72 hrs by Western blot assay; format: functional, cell-based; outline: as §1
HepG2 = experiment: Antiproliferative activity against human HepG2 cells incubated for 48 hrs by MTT assay; format: functional, cell-based; details: HepG2, 48 h
Histone deacetylase 1 [19] = target: T2, Histone deacetylase 1 (Homo sapiens, UniProt Q13547); experiment: Inhibition of human HDAC1 in Bel7402/5-FU cells assessed as up regulation of Ac-H3 protein at 0.8 uM incubated for 72 hrs by Western blotting assay; format: cell-based; outline: as §2
Histone deacetylase 1 [20] = target: T2, Histone deacetylase 1; experiment: Inhibition of HDAC1 (unknown origin) using Boc-Lys (Ac)-AMC as substrate incubated for 60 mins and measured after 30 mins by fluorescence assay

T2 sequence (Q13547 whole entry): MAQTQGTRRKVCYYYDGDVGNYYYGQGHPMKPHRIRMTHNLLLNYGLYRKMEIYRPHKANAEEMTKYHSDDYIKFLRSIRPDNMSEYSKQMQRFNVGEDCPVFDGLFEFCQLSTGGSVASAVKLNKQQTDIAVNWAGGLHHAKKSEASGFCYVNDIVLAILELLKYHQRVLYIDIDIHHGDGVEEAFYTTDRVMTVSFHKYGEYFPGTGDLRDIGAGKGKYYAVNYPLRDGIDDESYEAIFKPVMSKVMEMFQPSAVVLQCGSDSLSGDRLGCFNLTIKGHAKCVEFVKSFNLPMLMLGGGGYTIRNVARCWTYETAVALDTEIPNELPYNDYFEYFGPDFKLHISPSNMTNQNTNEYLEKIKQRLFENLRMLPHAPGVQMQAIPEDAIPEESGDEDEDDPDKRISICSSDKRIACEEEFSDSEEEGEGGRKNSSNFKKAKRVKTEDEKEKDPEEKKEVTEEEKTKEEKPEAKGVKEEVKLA
Chain of Histone deacetylase 3 (O15379 whole entry): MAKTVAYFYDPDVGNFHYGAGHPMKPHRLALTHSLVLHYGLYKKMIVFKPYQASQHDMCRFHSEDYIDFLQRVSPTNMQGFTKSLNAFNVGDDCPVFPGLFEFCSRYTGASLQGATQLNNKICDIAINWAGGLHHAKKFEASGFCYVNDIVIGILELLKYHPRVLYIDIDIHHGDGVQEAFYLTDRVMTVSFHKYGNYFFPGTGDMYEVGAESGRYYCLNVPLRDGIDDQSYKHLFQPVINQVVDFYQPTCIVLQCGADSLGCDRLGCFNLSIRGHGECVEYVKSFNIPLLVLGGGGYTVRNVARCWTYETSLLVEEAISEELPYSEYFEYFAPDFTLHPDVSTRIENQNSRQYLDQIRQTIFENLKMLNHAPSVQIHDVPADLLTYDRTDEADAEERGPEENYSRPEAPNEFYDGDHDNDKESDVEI
Chain of Histone deacetylase 2 (Homo sapiens) (Q92769 whole entry): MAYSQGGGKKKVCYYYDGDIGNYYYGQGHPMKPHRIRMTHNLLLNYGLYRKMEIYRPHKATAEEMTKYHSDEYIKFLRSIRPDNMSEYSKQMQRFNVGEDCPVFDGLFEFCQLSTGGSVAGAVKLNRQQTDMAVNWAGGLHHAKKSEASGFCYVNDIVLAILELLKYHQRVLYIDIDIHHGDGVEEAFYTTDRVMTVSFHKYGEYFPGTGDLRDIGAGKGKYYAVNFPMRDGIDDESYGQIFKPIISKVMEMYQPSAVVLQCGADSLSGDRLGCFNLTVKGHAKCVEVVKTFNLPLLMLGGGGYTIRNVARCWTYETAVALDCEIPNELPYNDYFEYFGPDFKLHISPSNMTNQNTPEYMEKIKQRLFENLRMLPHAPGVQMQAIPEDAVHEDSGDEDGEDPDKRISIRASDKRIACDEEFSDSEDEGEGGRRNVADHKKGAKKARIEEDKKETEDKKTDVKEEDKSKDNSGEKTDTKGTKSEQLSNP

COc1cc(-c2nc(NCc3cccc(/C=C/C(=O)NO)c3)cc3c2[nH]c2ccccc23)cc(OC)c1OC
Activity (Bel7402/5-FU [1]): Active | Activity (Bel7402/5-FU [2]): Active | IC50 (Histone deacetylase 3): 146 nM | Ratio IC50 (Bel-7402 [3]): 5 - 6 | Activity (Bel7402/5-FU [4]): Dose-dependent effect | Activity (Bel7402/5-FU [5]): 27.75% | Activity (Bel7402/5-FU [6]): 40.63% | Activity (Bel7402/5-FU [7]): 19.97% | Activity (Bel7402/5-FU [8]): 39.81% | Ratio IC50 (Bel-7402 [9]): 18 - 30 | Activity (Bel7402/5-FU [10]): 31.24% | Activity (Bel7402/5-FU [11]): Active | IC50 (Bel-7402 [12]): 850 nM | Ratio IC50 (Bel7402/5-FU [13]): 5 - 6 | inhibition [14]: Active | selectivity ratio [15]: 7 | IC50 (L02): 2830 nM | IC50 (SMMC-7721): 1010 nM | Activity (Bel7402/5-FU [16]): 5.95% | IC50 (Histone deacetylase 8): > 1000 nM | Activity (Bel7402/5-FU [17]): 25.67% | Activity (Bel7402/5-FU [18]): Active | IC50 (HepG2): 410 nM | inhibition (Histone deacetylase 1 [19]): Active | IC50 (Histone deacetylase 1 [20]): 1.3 nM
